Data from ChEMBL document CHEMBL3526048, “In vitro metabolism of rivoglitazone, a novel peroxisome proliferator-activated receptor γ agonist, in rat, monkey, and human liver microsomes and freshly isolated hepatocytes” (Drug Metab Dispos, 2011).

Legend:
[1] = Drug metabolism in rat hepatocytes assessed as formation of 3-(4-((6-methoxy-1-methyl-1H-benzo[d]imidazol-2-yl)methoxy)phenyl)-2-(methylthio)propanamide at 30 uM after 3 hrs by radio-HPLC/LC-MS/MS analysis in presence of NADPH-generating system/SAM; format: ADME, cell-based, Hepatocyte
[2] = Drug metabolism in cynomolgus monkey liver microsomes assessed as formation of 2-amino-3-((1-carboxy-2-(4-((6-methoxy-1-methyl-1H-benzo[d]imidazol-2-yl)methoxy)phenyl)ethyl)disulfanyl)propanoic acid at 20 uM by radio-HPLC/LC-MS/MS analysis; format: ADME, Macaca fascicularis
[3] = molecular target: T1, UDP-glucuronosyltransferase 1A3 (Homo sapiens, UniProt P35503); experiment: Activity of human UGT1A3 expressed in microsomes isolated from baculovirus infected insect cell assessed as enzyme-mediated (2S,3S,4S,5R,6R)-3,4,5-trihydroxy-6-(5-(4-((6-methoxy-1-methyl-1H-benzo[d]imidazol-2-yl)methoxy)benzyl)-2,4-dioxothiazolidin-3-yl)tetrahydro-2H-pyran-2-carboxylic acid formation at 20 uM after 4 hrs by radio-HPLC/LC-MS/MS analysis in presence of UDPGA and UDPGA/SAM; format: ADME
T1 sequence (P35503 whole entry): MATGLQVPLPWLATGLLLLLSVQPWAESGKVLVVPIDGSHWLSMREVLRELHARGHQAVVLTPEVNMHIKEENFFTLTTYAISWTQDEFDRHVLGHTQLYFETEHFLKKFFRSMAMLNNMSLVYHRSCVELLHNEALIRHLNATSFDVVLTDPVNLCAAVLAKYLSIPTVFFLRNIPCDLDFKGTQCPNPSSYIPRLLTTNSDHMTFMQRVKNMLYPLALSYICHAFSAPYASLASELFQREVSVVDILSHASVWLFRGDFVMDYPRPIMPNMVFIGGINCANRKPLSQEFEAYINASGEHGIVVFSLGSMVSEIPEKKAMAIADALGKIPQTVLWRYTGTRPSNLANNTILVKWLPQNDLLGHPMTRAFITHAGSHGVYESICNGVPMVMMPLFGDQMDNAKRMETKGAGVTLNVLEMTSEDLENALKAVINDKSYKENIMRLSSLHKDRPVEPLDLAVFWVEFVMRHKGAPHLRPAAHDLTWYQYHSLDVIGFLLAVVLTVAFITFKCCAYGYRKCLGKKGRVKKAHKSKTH
Outline: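 Alamethicin (50 μg/mg protein, 15 min on ice) pretreated expressed human UGT microsomes (1 mg/ml protein) from baculovirus-infected insect cells. Incubation with [¹⁴C]rivoglitazone (20 μM) in 100 mM Tris-HCl (pH 7.5) with 10 mM MgCl₂, started by 5 mM UDPGA, 4 h at 37°C with shaking. UGT insect-cell control supersomes were run alongside. Acetonitrile stop, concentrated supernatant analysed by radio-HPLC, LC-MS and LC-MS/MS.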

[4] = molecular target: Cytochrome P450 2C19 (Homo sapiens, UniProt P33261); experiment: Activity of human CYP2C19 expressed in microsomes isolated from baculovirus infected insect cell assessed as enzyme-mediated 3-(4-((6-methoxy-1-methyl-1H-benzo[d]imidazol-2-yl)methoxy)phenyl)-2-(methylthio)propanamide formation at 20 uM after 2 hrs by radio-HPLC/LC-MS/MS analysis in presence of NADPH-generating system/SAM; format: ADME
Sequence of Cytochrome P450 2C19 (P33261 whole entry): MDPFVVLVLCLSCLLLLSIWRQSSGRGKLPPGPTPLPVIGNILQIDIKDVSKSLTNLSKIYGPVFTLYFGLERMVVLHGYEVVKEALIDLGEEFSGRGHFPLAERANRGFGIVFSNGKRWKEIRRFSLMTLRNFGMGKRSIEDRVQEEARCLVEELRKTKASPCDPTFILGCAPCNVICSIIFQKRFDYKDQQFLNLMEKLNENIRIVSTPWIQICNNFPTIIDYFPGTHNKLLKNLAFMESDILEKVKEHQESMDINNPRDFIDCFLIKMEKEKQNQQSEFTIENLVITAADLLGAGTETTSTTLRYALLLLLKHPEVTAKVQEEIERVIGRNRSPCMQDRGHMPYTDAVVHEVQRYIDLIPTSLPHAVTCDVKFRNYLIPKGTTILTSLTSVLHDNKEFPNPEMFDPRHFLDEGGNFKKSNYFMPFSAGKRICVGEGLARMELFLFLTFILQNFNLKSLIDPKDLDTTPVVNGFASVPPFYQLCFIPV

[5] = molecular target: T2, UDP-glucuronosyltransferase 1A4 (Homo sapiens, UniProt P22310); experiment: (§1) Activity of human UGT1A4 expressed in microsomes isolated from baculovirus infected insect cell assessed as enzyme-mediated (2S,3S,4S,5R,6R)-6-((1-carboxy-2-(4-((6-methoxy-1-methyl-1H-benzo[d]imidazol-2-yl)methoxy)phenyl)ethylthio)carbonylamino)-3,4,5-trihydroxytetrahydro-2H-pyran-2-carboxylic acid formation at 20 uM after 4 hrs by radio-HPLC/LC-MS/MS analysis in presence of UDPGA; format: ADME
T2 sequence (P22310 whole entry): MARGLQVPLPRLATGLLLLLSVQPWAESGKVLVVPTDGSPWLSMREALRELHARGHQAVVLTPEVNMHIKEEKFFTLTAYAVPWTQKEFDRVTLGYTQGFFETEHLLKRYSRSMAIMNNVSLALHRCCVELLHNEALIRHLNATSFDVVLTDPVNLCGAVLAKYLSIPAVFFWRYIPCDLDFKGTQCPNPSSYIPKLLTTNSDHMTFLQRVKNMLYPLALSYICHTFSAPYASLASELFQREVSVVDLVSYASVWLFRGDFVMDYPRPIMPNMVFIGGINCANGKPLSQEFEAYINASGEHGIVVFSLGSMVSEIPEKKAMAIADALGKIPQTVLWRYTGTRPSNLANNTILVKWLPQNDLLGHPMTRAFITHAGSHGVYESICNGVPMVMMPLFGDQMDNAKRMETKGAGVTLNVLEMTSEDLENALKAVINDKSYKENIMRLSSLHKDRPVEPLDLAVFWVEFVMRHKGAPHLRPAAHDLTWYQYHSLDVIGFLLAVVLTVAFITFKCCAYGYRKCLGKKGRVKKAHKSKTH

[6] = Drug metabolism in rat hepatocytes assessed as formation of 5-hydroxy-5-(4-((6-methoxy-1-methyl-1H-benzo[d]imidazol-2-yl)methoxy)benzyl)thiazolidine-2,4-dione at 30 uM after 3 hrs by radio-HPLC/LC-MS/MS analysis in presence of NADPH-generating system and NADPH-generating system/SAM; format: ADME, cell-based, Hepatocyte
[7] = Drug metabolism in cynomolgus monkey liver microsomes assessed as formation of 3-(4-((6-methoxy-1-methyl-1H-benzo[d]imidazol-2-yl)methoxy)phenyl)-2-(methylthio)propanoic acid at 20 uM after 2 to 4 hrs by radio-HPLC/LC-MS/MS analysis in presence of NADPH-generating system/SAM and UDPGA/SAM; format: ADME, Macaca fascicularis
[8] = molecular target: T1, UDP-glucuronosyltransferase 1A3; experiment: Activity of human UGT1A3 expressed in microsomes isolated from baculovirus infected insect cell assessed as enzyme-mediated 3-(4-((6-methoxy-1-methyl-1H-benzo[d]imidazol-2-yl)methoxy)phenyl)-2-(methylsulfinyl)propanamide formation at 20 uM after 4 hrs by radio-HPLC/LC-MS/MS analysis in presence of NADPH-generating system/SAM; format: ADME
[9] = molecular target: T3, UDP-glucuronosyltransferase 2B4 (Homo sapiens, UniProt P06133); experiment: as §1, with “UGT2B4” for “UGT1A4”; format: ADME
T3 sequence (P06133 whole entry): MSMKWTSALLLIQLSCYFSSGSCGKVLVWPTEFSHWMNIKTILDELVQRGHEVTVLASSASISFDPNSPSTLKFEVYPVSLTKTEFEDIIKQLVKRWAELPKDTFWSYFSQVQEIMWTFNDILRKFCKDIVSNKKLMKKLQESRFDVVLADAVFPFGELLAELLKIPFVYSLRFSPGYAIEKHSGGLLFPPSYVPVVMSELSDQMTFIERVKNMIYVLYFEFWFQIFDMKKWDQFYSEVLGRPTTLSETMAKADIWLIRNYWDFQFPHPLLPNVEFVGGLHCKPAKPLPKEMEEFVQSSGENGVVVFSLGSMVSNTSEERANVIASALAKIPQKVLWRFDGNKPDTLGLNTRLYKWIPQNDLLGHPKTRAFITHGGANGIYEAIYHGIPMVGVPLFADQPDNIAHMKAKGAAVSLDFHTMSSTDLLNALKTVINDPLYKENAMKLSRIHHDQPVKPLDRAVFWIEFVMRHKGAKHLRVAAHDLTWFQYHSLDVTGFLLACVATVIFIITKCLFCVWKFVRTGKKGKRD

[10] = Drug metabolism in cynomolgus monkey liver microsomes assessed as formation of 2-hydroxy-3-(4-((6-methoxy-1-methyl-1H-benzo[d]imidazol-2-yl)methoxy)phenyl)propanamide at 20 uM after 2 hrs by radio-HPLC/LC-MS/MS analysis in presence of NADPH-generating system and NADPH-generating system/SAM; format: ADME, Macaca fascicularis

**Q.** For `COc1ccc2nc(COc3ccc(C[14CH]4SC(=O)NC4=O)cc3)n(C)c2c1.Cl` (racemic), which Drug metabolism [1] is on record?
**A.** metabolite_detected

**Q.** And the Drug metabolism [2]?
**A.** metabolite_not_detected

**Q.** And the Drug metabolism [3]?
**A.** metabolite_detected

**Q.** And the Drug metabolism [4]?
**A.** metabolite_not_detected

**Q.** What about the Drug metabolism [5] of the same compound?
**A.** metabolite_not_detected

**Q.** And the Drug metabolism [6]?
**A.** metabolite_detected

**Q.** What about the Drug metabolism [7] of the same compound?
**A.** metabolite_detected

**Q.** What about the Drug metabolism [8] of the same compound?
**A.** metabolite_not_detected

**Q.** What about the Drug metabolism [9] of the same compound?
**A.** metabolite_not_detected

**Q.** And the Drug metabolism [10]?
**A.** metabolite_detected
